From ChEMBL document CHEMBL1123129, “Hypolipidemic activity of indan-1,3-dione derivatives in rodents” (J Med Chem, 1985) come the findings set out here.

The target of assay [1] is Acetyl-CoA carboxylase 1 (Mus musculus) (UniProt Q5SWU9). The assay is described as follows: In Vitro evaluation for the CF1 liver enzyme activity on Acetyl-CoA carboxylase at concentration 200 uM. A digest of the protocol: (§1)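 Liver was taken from CF1 male mice and made into 10% homogenates, which were incubated with test compound at 50, 100 or 200 µM. Each enzyme was assayed by its literature method, and protein was measured by Lowry. N = 6. Activity is expressed as % of untreated control ± SD.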

Assay [2] in a line: In Vitro evaluation for the CF1 liver enzyme activity on Acyl cholesterol acyltransferase at concentration 50 uM. In short, it runs like this:
as §1

Assay [3] deals with T1, 3-hydroxy-3-methylglutaryl-coenzyme A reductase (Mus musculus) (UniProt Q01237).
T1 sequence (whole entry): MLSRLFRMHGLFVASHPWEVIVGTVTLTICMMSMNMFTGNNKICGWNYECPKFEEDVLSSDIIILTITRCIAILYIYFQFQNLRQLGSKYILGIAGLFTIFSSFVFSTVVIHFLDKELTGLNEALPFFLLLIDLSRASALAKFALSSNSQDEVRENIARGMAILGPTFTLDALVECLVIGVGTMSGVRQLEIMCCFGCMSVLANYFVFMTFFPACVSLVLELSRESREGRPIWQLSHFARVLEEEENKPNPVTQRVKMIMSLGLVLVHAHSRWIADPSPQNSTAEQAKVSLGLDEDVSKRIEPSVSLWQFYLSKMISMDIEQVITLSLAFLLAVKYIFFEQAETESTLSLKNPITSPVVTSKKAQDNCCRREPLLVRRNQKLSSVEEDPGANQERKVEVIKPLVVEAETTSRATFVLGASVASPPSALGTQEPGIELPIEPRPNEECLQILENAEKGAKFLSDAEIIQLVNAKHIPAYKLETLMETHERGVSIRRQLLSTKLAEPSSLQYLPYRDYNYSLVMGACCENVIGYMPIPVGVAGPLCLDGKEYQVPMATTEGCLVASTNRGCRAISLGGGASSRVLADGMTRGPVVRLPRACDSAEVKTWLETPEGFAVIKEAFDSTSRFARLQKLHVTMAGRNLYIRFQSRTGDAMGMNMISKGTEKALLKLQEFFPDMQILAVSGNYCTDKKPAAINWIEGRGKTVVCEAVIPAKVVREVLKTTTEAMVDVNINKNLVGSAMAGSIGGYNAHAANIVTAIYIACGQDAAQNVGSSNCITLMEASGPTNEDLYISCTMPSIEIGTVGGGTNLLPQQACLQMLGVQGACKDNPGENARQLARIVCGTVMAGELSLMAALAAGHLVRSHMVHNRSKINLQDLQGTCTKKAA
The assay is described as follows: In Vitro evaluation for the CF1 liver enzyme activity on HMG CoA reductase at concentration 200 uM. In short, it runs like this:
as §1

In assay [4] the target is T1, 3-hydroxy-3-methylglutaryl-coenzyme A reductase (Mus musculus). Description: In Vivo effect for the hypolipidemic activity on HMG-CoA reductase in CF1 mice after 16 days of oral administration at a dose of 10 mg/kg. Also on record: dose 10 mg/kg. The format is organism-based. A digest of the protocol:
(§2)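 CF1 male mice are dosed orally at 10–60 mg/kg per day for 16 days, with 1% CMC as the control vehicle. Liver is homogenized at 10% in 0.25 M sucrose + 0.001 M EDTA, pH 7.2. Enzymes are assayed by literature methods, with Lowry protein. Activity is given as % of control (X ± SD, N = 6), with p from Student's t test.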

Assay [5] relates to Mus musculus. The assay is described as follows: Hypolipidemic activity in CF1 male mice at a dose of 20 mg/kg per day, serum cholesterol measured on the 16th day. It counts as functional. In short, it runs like this:
(§3)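 CF1 male mice (~30 g) were given 20 mg/kg per day ip at 11:00 a.m.; N = 6 per group. Tail-vein serum was collected in nonheparinized microcapillaries. Cholesterol was measured on days 9 and 16 by modified Liebermann–Burchard on duplicate 25 µL samples. Triglyceride was measured on day 16 in a separate group, duplicate 50 µL. Values are % control ± SD; Student's t test.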

The test system of assay [6] is Mus musculus. Description: Hypolipidemic activity in CF1 male mice at a dose of 20 mg/kg per day, serum triglyceride measured on the 16th day. It counts as functional. In short, it runs like this: as §3
Assay [7] addresses T2, Sterol O-acyltransferase 1 (Mus musculus) (UniProt Q61263).
T2 sequence (whole entry): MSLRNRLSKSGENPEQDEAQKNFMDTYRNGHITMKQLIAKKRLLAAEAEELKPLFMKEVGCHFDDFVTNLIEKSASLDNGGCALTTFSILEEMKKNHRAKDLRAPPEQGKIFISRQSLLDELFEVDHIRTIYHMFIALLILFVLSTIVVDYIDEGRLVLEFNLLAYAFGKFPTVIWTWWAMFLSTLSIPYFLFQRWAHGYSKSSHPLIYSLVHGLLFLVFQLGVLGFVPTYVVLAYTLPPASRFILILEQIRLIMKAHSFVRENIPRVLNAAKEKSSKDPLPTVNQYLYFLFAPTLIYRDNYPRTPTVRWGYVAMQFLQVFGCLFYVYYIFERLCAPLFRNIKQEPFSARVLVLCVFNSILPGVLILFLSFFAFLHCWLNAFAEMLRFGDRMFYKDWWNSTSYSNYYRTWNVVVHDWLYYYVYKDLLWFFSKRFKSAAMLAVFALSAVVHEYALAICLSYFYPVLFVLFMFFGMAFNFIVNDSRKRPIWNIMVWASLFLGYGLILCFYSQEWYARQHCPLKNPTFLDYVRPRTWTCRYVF
Description: In Vivo effect for the hypolipidemic activity on Acyl-COA cholesterol acyltransferase in CF1 mice after 16 days of oral administration at a dose of 40 mg/kg. It counts as functional, organism-based. Also on record: dose 40 mg/kg. A digest of the protocol:
as §2

Assay [8] is filed under the species Mus musculus. Description: In Vitro evaluation for the CF1 liver enzyme activity on Mitochondrial citrate exchange at concentration 200 uM. It counts as functional. In short, it runs like this: (§4)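 Mouse liver enzymes assayed in vitro on 10% homogenates of CF1 male mouse liver, with test drug added at 50–200 μM. Each enzyme follows a published procedure. Protein is measured by Lowry. Activity is given as % of untreated control (X ± SD, N = 6).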

In assay [9] the test system is Rattus norvegicus. The assay is described as follows: Compound was evaluated for the hypolipidemic activity at 20 mg/kg per day orally for 14 days on phospholipids content in rat feces. The format is functional. The following applies: route oral. A digest of the protocol: (§5)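 Male Sprague–Dawley rats were dosed orally for 14 days. Liver, small intestine and a 24-h fecal collection were lipid-extracted. Extracts were assayed for cholesterol (modified Liebermann–Burchard), triglyceride (enzymatic kit), neutral lipids, phospholipids and protein. Values are % of 1% CMC vehicle control, mean ± SD, N = 6.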

Assay [10] has as its system Rattus norvegicus. Description: Compound was evaluated for the hypolipidemic activity at 20 mg/kg per day orally for 14 days on protein content in rat HDL. The following applies: route oral. It counts as functional. A digest of the protocol:
(§6)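 Male Sprague–Dawley rats (~300 g) were dosed orally each day. Blood was drawn from the abdominal vein. Lipoprotein fractions (chylomicron, VLDL, LDL, HDL) were separated by the Hatch–Lees and Havel methods. Each fraction was assayed for cholesterol, triglyceride (enzymatic kit), neutral lipids, phospholipids and Lowry protein. Values are % of 1% CMC vehicle control, N = 6.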

Assay [11] relates to Rattus norvegicus. Description: Compound was evaluated for the hypolipidemic activity at 20 mg/kg per day orally for 14 days on protein content in rat LDL. It counts as functional. The following applies: route oral. In short, it runs like this: as §6
Assay [12] deals with Rattus norvegicus. Description: Compound was evaluated for the hypolipidemic activity at 20 mg/kg per day orally for 14 days on protein content in rat liver. It counts as functional. The following applies: route oral. In short, it runs like this: as §5
In assay [13] the test system is Rattus norvegicus. The assay is described as follows: Compound was evaluated for the hypolipidemic activity at 20 mg/kg per day orally for 14 days on cholesterol content in rat LDL. The format is functional. The following applies: route oral. A digest of the protocol:
as §6

The species entered for assay [14] is Mus musculus. The assay is described as follows: In Vitro evaluation for the CF1 liver enzyme activity on Hepatic lipoprotein lipase at concentration 50 uM. The format is functional. In short, it runs like this:
as §4

As for `COc1ccc(C2C(=O)c3ccccc3C2=O)cc1` [ANISINDIONE], the Control is 67% in assay [1]; 94% in assay [2]; 105% in assay [3]; 116% in assay [4]; 42% in assay [7]; 36% in [8]. The Control in assay [9] is 100%; in [10], 107%; in [11], 95%; in [12], 100%; in assay [13] it was 18%; in assay [14], 86%. In assay [5], the “Serum cholesterol, % of control” value worked out at 59%. The “Serum triglyceride, % of control” value in [6] amounted to 42%.
